Measurements published in ChEMBL document CHEMBL1687710, “Heterocyclic compounds that inhibit Rev-RRE function and human immunodeficiency virus type 1 replication” (Antimicrob Agents Chemother, 2008).
Active and inactive are the calls of the source. No cut-off for these calls is given here.

Legend:
[1] = test system: Human immunodeficiency virus 1; assay: Antiviral activity against HIV1 infected in TNFalpha-stimulated human U1 cells assessed as inhibition of p24 synthesis at 10 uM after 24 hrs by Western blotting; format: functional, organism-based
Summary of the method: (§1)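 U1 cells carrying integrated provirus were induced with TNF-α and given compound (5 or 10 μM). After 24 h, cells were harvested and analysed by Western blot for p24, Pr55gag and Nef using p24- and Nef-specific monoclonal antibodies.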

[2] = Inhibition of HIV1 Rev expressed in human HeLa cells co-expressing renilla luciferase reporter gene assessed as inhibition of renilla luciferase expression after 24 hrs; format: cell-based; conditions: Human immunodeficiency virus 1, HeLa
Summary of the method: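 HeLa line with stably integrated Rev-dependent Renilla luciferase reporter (CMV promoter) plus bicistronic firefly luciferase/HIV-1 IIIB rev construct under Tet-Off; doxycycline withdrawn to induce Rev and both luciferases while compound added at various concentrations.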

HEK-293T = assay: Inhibition of HIV1 Rev-Rev response element-mediated p24 antigen production expressed in human HEK 293T cells after 72 hrs; conditions: Human immunodeficiency virus 1
[3] = as above; conditions: Human immunodeficiency virus 1, HEK-293T
[4] = test system: Human immunodeficiency virus 1; assay: Inhibition of HIV1 Rev-radiolabeled Rev response element interaction at up to 100 uM after 10 mins by electrophoretic mobility shift assay
Summary of the method: (§2)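 A 234-bp RRE RNA was transcribed with [32P]UTP and T7 polymerase, then refolded (80°C 3 min, slow cooling). RRE (0.5 ng) was incubated with bacterial Rev (38 ng) in HEPES-KOH pH 7.8, 200 mM KCl, 4 mM MgCl2, glycerol with compound (up to 100 μM) on ice for 10 min. Complexes were resolved by PAGE and read by phosphorimager.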

[5] = test system: Human immunodeficiency virus 1; assay: Antiviral activity against HIV1 Brazilian isolate 93BR021 infected in PHA-stimulated human PBMC assessed as inhibition of viral replication after 7 days; format: functional, organism-based; conditions: Human immunodeficiency virus 1, Brazilian isolate 93BR021, 168 h
Summary of the method: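 PHA-stimulated (4 μg/ml, 48–72 h) PBMCs pooled from at least two donors, kept in 20 U/ml IL-2, 5 × 10^4 cells/well. Infected with primary isolate 93BR021 (CCR5-tropic, subtype B) at MOI ≈0.1 with nine compound concentrations, triplicate wells, for 7 days. Supernatant reverse transcriptase activity was read, then cell MTS toxicity. EC50 was interpolated between bracketing points.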

[6] = test system: Human immunodeficiency virus 1; assay: Antiviral activity against HIV1 NL4-3 infected in human SupT1 cells assessed as inhibition of viral growth at 1 uM after 30 days by p24 ELISA; format: functional, organism-based; conditions: SUP-T1
Summary of the method: (§3)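 SupT1 cells (5 × 10^6) were Polybrene-treated and infected with NL4-3 (50 ng p24 equivalents), then washed. They were cultured in RPMI/10% FCS with compound at fixed levels (0.8 and 8 μM, or 1 and 10 μM) or none. Cultures were split every 3 days with fresh compound-containing medium for 30–31 days. Supernatant p24 was measured by ELISA.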

[7] = test system: Human immunodeficiency virus 1; assay: Antiviral activity against HIV1 NL4-3 infected in human 293T cells assessed as inhibition of p24 synthesis at 10 uM after 24 hrs by Western blotting
[8] = test system: Human immunodeficiency virus 1; assay: Antiviral activity against HIV1 NL4-3 infected in human SupT1 cells assessed as inhibition of viral growth at 10 uM after 30 days by p24 ELISA; format: functional, organism-based; conditions: SUP-T1; summary of the method: as §3
[9] = test system: Human immunodeficiency virus 1; assay: Antiviral activity against HIV1 NL4-3 infected in human 293T cells assessed as inhibition of Nef synthesis at 10 uM after 24 hrs by Western blotting
[10] = test system: Human immunodeficiency virus 1; assay: Antiviral activity against HIV1 infected in TNFalpha-stimulated human U1 cells assessed as inhibition of viral replication after 72 hrs; format: functional, organism-based; conditions: for EC50: Human immunodeficiency virus 1, U1, 72 h
Summary of the method: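 U1 cells (50,000/ml, RPMI/10% FCS) were induced with 5 ng/ml TNF-α and given compound at the same time over a six-point range from 0 to 11.9 or 25.1 μM, for 3 days. Supernatant reverse transcriptase activity was read. Cell toxicity was by MTS reduction (formazan at 492 nm) relative to untreated cells. Values were interpolated between bracketing points.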

[11] = test system: Human immunodeficiency virus 1; assay: Antiviral activity against HIV1 infected in TNFalpha-stimulated human U1 cells assessed as inhibition of Nef synthesis at 10 uM after 24 hrs by Western blotting; format: functional, organism-based; summary of the method: as §1
HeLa = assay: Inhibition of HIV1 Rev expressed in human HeLa cells co-expressing firefly luciferase reporter gene assessed as inhibition of firefly luciferase expression after 24 hrs; format: cell-based; conditions: Human immunodeficiency virus 1
Summary of the method: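 HeLa line with an integrated Rev-dependent Renilla luciferase reporter, plus firefly luciferase and HIV-1 IIIB Rev under Tet-Off control. Doxycycline was removed to induce expression alongside compound at various concentrations. Cells were plated at 2 × 10^4/well in triplicate.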

[12] = Inhibition of HIV1 Rev expressed in african green monkey 5BD.1 cells assessed as inhibition of p24 antigen treated for 16 hrs after washout with medium again readded for 24 hrs by ELISA
[13] = Cytotoxicity against african green monkey 5BD.1 cells after 2 days by MTS assay; format: cell-based; conditions: chlorocebus aethiops, read-out: TC50
Summary of the method: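 5BD.1 cells (COS-derived, Rev-dependent Gag-Pol particle producers; 20,000/well) were given compound at 0.1–30 μM for 16 h, then refreshed with compound for 24 h more. Cells were collected at 40 h for the MTS proliferation assay, with formazan read at 492 nm versus untreated cells. TC50 was by curve fit.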

[14] = test system: Human immunodeficiency virus 1; assay: Antiviral activity against HIV1 infected in TNFalpha-stimulated human U1 cells assessed as inhibition of Pr55gag synthesis at 10 uM after 24 hrs by Western blotting; format: functional, organism-based; summary of the method: as §1
[15] = Cytotoxicity against human MT4 cells after 5 days by MTS assay; format: cell-based; conditions: read-out: TC50
Summary of the method: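 MT-4 T cells were incubated with compound for 5 days. Toxicity was by MTS tetrazolium reduction, with formazan absorbance at 492 nm compared with cells given no compound.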

[16] = Inhibition of Mason-Pfizer monkey virus […]constitutive transport element-mediated p24 antigen production expressed in human HEK 293T cells after 72 hrs
[17] = test system: Human immunodeficiency virus 1; assay: Antiviral activity against HIV1 infected in TNFalpha-stimulated human U1 cells assessed as inhibition of p24 synthesis at 5 uM after 24 hrs by Western blotting; format: functional, organism-based; summary of the method: as §1
[18] = test system: Human immunodeficiency virus 1; assay: Antiviral activity against HIV1 NL4-3 infected in human 293T cells assessed as inhibition of Nef synthesis at 8 uM after 24 hrs by Western blotting
[19] = test system: Human immunodeficiency virus 1; assay: Antiviral activity against HIV1 NL4-3 infected in human SupT1 cells assessed as inhibition of viral growth at 0.8 uM after 30 days by p24 ELISA; format: functional, organism-based; conditions: SUP-T1; summary of the method: as §3
U1 = assay: Cytotoxicity against human U1 cells after 3 days by MTS assay; format: cell-based; conditions: u1, 72 h
[20] = test system: Human immunodeficiency virus 1; assay: Antiviral activity against HIV1 infected in TNFalpha-stimulated human U1 cells assessed as inhibition of Nef synthesis at 5 uM after 24 hrs by Western blotting; format: functional, organism-based; summary of the method: as §1
[21] = test system: Human immunodeficiency virus 1; assay: Antiviral activity against HIV1 infected in TNFalpha-stimulated human U1 cells assessed as inhibition of Pr55gag synthesis at 5 uM after 24 hrs by Western blotting; format: functional, organism-based; summary of the method: as §1
[22] = test system: Human immunodeficiency virus 1; assay: Antiviral activity against HIV1 NL4-3 infected in human 293T cells assessed as inhibition of p24 synthesis at 8 uM after 24 hrs by Western blotting
[23] = test system: Human immunodeficiency virus 1; assay: Antiviral activity against HIV1 NL4-3 infected in human SupT1 cells assessed as inhibition of viral growth at 8 uM after 30 days by p24 ELISA; format: functional, organism-based; conditions: SUP-T1; summary of the method: as §3
[24] = test system: Human immunodeficiency virus 1; assay: Inhibition of HIV1 Rev-radiolabeled Rev response element interaction after 10 mins by electrophoretic mobility shift assay; summary of the method: as §2

CCc1c(C)nc2sc(C(N)=O)c(N)c2c1C
Activity [1]: Active | EC50 [2]: 1.07 µM | inhibition (HEK-293T): Dose-dependent effect | EC50 [3]: 3.8 µM | inhibition [4]: inactive | EC50 [5]: 0.29 µM | Activity [6]: Active | Activity [7]: Active | Activity [8]: Active | Activity [9]: inactive | Activity [10]: Dose-dependent effect | EC50 [10]: 0.4 µM | Activity [11]: inactive | TC50 (HeLa): > 37.6 µM | EC50 [12]: 0.9 µM | CC50 at 48 h [13]: > 30 µM | Activity [14]: Active | CC50 at 120 h [15]: 32 µM | EC50 [16]: > 15 µM

Cc1cn([C@H]2C[C@H](N=[N+]=[N-])[C@@H](CO)O2)c(=O)[nH]c1=O [ZIDOVUDINE]
EC50 [5]: 2.47 µM

CCC(=C/[C@H](C)C/C=C/C(C)=C/[C@@H](C)C(=O)[C@@H](C)[C@H](O)[C@@H](C)C/C(C)=C/C(=O)O)/C=C/[C@@H]1OC(=O)C=C[C@@H]1C [LEPTOMYCIN B]
EC50 [2]: 0.00822 µM | TC50 (HeLa): 0.02 µM

COc1cccc(NC(=O)c2cc(Cl)nnc2Cl)c1
EC50 [2]: 8 µM | TC50 (HeLa): 18.5 µM | EC50 [12]: 4.9 µM | CC50 at 48 h [13]: > 30 µM | CC50 at 120 h [15]: 50 µM

Cc1ccc(NC(=O)c2sc(Cl)nc2C(F)(F)F)cc1
EC50 [2]: 9.73 µM | TC50 (HeLa): > 39.5 µM | EC50 [12]: 1.9 µM | CC50 at 48 h [13]: 25 µM | CC50 at 120 h [15]: 18 µM

CC(=O)Nc1cccc2n[se]nc12
EC50 [2]: 8.99 µM | TC50 (HeLa): 51.6 µM | EC50 [12]: 10 µM | CC50 at 48 h [13]: > 30 µM | CC50 at 120 h [15]: > 100 µM

COc1ccc2nc(C(F)(F)F)c(C#N)c(N)c2c1
Activity [17]: Active | EC50 [2]: 2.24 µM | inhibition (HEK-293T): Dose-dependent effect | EC50 [3]: 1.9 µM | inhibition [4]: inactive | Activity [18]: inactive | EC50 [5]: 0.63 µM | Activity [19]: Active | Activity [10]: Dose-dependent effect | EC50 [10]: < 0.25 µM | Activity (U1): Toxic | Activity [20]: inactive | TC50 (HeLa): 17.2 µM | EC50 [12]: 2.5 µM | CC50 at 48 h [13]: > 30 µM | Activity [21]: Active | Activity [22]: Active | Activity [23]: Active | CC50 at 120 h [15]: 28 µM | EC50 [16]: > 15 µM

O=c1c2ccccc2n2nnc3ccc(NCCCN4CCN(CCCNc5ccc6nnn7c8ccccc8c(=O)c5c67)CC4)c1c32 [TEMACRAZINE]
EC50 [10]: 2 µM

NC[C@@H]1O[C@H](O[C@H]2[C@@H](O)[C@H](O[C@@H]3[C@@H](O)[C@H](N)C[C@H](N)[C@H]3O[C@H]3O[C@H](CN)[C@@H](O)[C@H](O)[C@H]3N)O[C@@H]2CO)[C@H](N)[C@@H](O)[C@@H]1O
inhibition [24]: Active

Fc1ccc(Nc2ncnc3ccccc23)cc1Cl
EC50 [2]: 8.98 µM | TC50 (HeLa): > 40.8 µM | EC50 [12]: 3 µM | CC50 at 48 h [13]: > 30 µM

COc1ccc2cc3c(N)n[nH]c3nc2c1
EC50 [2]: 0.48 µM | TC50 (HeLa): 8.41 µM | EC50 [12]: 0.9 µM | CC50 at 48 h [13]: > 30 µM | CC50 at 120 h [15]: 20 µM

CCc1c(C(=O)Nc2ccccc2)c(C)nc2sc(C(N)=O)c(N)c12
EC50 [2]: 2.42 µM | TC50 (HeLa): 7.91 µM | EC50 [12]: 3 µM | CC50 at 48 h [13]: > 30 µM | CC50 at 120 h [15]: > 100 µM

COC(=O)c1c(N)ncn1-c1ccc(C)cc1
EC50 [2]: 11.2 µM | TC50 (HeLa): > 41.8 µM | EC50 [12]: 22 µM | CC50 at 48 h [13]: > 30 µM | CC50 at 120 h [15]: > 100 µM

CS(=O)(=O)c1ncc(-c2ccc(Br)cc2)cn1
EC50 [2]: 7.48 µM | TC50 (HeLa): 30.9 µM | EC50 [12]: 0.2 µM | CC50 at 48 h [13]: > 30 µM | CC50 at 120 h [15]: 10 µM

CCOC(=O)c1c(N)ncn1-c1ccccc1
EC50 [2]: 11 µM | TC50 (HeLa): 33 µM | EC50 [12]: 30 µM | CC50 at 48 h [13]: > 30 µM | CC50 at 120 h [15]: > 100 µM
